Reference: ChEMBL document CHEMBL4699539, “Dual antagonists of α5β1/αvβ1 integrin for airway hyperresponsiveness” (Bioorg Med Chem Lett, 2020)
The source made the active and inactive calls. The calls are words filed in the database; no cut-off is given here.

Legend:
Integrin alpha-5/beta-1 [1] = target: T1, Integrin alpha-5/beta-1 (Homo sapiens, UniProt P05556+P08648); test: Inhibition of alpha5beta1 integrin in human SW480 cells assessed as inhibition of cell adhesion to fibronectin incubated for 60 mins by crystal violet staining based analysis
T1 sequence (P05556 21-798 limits assumed): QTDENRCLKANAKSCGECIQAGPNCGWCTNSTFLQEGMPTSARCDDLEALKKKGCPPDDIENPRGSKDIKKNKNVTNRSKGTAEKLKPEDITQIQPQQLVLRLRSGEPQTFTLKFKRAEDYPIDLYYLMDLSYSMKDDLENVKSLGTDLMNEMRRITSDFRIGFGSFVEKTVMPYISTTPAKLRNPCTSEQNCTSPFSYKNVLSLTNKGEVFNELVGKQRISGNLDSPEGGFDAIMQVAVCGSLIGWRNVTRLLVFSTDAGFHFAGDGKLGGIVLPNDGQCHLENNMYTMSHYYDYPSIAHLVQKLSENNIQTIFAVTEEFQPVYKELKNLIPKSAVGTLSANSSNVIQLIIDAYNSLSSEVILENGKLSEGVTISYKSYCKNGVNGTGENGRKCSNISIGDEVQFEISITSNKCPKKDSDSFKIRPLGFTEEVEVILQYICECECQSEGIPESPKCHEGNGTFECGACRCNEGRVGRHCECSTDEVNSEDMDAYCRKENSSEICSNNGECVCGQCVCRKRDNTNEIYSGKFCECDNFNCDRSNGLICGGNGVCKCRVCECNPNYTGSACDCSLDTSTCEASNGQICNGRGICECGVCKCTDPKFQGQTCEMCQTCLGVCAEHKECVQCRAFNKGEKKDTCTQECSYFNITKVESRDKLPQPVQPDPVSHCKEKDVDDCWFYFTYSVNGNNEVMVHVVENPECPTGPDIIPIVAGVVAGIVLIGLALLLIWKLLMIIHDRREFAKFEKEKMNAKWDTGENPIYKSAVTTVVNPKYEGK
T1 sequence (P08648 42-894 limits assumed): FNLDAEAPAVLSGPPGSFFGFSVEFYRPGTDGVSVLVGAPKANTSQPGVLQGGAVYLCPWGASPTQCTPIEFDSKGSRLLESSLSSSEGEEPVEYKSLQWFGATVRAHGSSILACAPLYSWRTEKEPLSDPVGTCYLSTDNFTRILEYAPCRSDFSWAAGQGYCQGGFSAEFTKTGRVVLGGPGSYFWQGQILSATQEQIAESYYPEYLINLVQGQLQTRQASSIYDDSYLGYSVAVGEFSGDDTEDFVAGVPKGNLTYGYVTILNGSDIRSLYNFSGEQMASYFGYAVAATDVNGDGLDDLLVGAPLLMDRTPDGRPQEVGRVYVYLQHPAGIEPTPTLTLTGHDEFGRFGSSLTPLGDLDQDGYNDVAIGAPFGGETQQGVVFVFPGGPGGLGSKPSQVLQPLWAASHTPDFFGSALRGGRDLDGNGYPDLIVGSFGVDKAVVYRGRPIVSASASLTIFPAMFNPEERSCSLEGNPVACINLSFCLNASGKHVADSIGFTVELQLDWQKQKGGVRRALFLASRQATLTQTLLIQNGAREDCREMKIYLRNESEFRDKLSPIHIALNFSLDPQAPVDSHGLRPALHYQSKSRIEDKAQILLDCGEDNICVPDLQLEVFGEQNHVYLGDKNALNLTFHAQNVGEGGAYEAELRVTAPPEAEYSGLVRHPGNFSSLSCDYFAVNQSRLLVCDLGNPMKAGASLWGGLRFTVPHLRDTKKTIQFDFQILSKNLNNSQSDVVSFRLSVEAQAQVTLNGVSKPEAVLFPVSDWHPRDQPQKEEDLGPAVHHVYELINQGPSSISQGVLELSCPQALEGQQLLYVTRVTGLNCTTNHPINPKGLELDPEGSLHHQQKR
T1 sequence (P08648 895-1049 limits assumed): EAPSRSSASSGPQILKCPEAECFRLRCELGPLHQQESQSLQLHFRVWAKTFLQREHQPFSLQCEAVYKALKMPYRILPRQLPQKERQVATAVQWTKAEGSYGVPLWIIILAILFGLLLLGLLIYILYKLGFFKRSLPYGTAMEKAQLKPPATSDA
How it was run: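 Adhesion of SW480 cells plated on fibronectin coated at 0.3 µg/ml, used to measure α5β1-mediated attachment. IC50 values are means ± S.D., n = 3 or higher.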

Integrin alpha-V/beta-1 [2] = target: T2, Integrin alpha-V/beta-1 (Homo sapiens, UniProt P05556+P06756); test: Inhibition of alphavbeta1 integrin (unknown origin) expressed in CHO cells assessed as inhibition of cell adhesion to fibronectin incubated for 60 mins by crystal violet staining based analysis
T2 sequence (P05556 21-798 limits assumed): as the sequence (P05556 21-798 limits assumed) above
T2 sequence (P06756 31-889 limits assumed): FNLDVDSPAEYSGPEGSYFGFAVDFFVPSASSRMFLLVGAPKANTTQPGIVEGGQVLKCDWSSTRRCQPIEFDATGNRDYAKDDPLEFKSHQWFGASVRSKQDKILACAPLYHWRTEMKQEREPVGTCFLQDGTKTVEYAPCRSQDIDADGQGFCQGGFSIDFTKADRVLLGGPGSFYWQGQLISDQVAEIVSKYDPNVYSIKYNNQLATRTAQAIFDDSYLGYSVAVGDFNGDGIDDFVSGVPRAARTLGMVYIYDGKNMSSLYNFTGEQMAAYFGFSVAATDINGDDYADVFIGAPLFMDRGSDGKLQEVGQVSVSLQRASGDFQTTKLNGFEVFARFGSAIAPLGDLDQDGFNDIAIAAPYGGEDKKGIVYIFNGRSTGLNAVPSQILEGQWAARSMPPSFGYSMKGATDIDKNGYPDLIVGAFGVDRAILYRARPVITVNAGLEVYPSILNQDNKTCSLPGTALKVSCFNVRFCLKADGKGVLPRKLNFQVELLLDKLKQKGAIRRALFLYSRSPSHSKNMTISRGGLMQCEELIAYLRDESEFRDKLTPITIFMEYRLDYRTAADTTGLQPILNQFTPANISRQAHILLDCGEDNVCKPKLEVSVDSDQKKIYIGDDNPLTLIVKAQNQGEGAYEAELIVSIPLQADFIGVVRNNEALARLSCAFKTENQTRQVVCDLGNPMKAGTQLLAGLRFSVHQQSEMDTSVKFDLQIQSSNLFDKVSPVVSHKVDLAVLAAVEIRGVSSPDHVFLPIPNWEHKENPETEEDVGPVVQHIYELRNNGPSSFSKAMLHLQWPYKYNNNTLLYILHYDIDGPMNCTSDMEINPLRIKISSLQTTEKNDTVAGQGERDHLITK
T2 sequence (P06756 891-1048 limits assumed): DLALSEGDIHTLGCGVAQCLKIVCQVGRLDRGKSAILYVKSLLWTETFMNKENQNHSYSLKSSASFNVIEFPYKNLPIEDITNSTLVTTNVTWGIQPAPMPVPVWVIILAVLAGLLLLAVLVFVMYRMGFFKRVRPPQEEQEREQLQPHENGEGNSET
How it was run: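 Adhesion of CHOαv cells to fibronectin coated at 0.3 µg/ml, used to measure αvβ1-mediated attachment. IC50 values are means ± S.D., n = 3 or higher.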

Integrin alpha-V/beta-3 [3] = target: T3, Integrin alpha-V/beta-3 (Homo sapiens, UniProt P05106+P06756); test: Inhibition of alphavbeta3 integrin (unknown origin) expressed in human SW480 cells transfected with human beta3 assessed as inhibition of cell adhesion to fibrinogen incubated for 60 mins by crystal violet staining based analysis
T3 sequence (P05106 27-788 limits assumed): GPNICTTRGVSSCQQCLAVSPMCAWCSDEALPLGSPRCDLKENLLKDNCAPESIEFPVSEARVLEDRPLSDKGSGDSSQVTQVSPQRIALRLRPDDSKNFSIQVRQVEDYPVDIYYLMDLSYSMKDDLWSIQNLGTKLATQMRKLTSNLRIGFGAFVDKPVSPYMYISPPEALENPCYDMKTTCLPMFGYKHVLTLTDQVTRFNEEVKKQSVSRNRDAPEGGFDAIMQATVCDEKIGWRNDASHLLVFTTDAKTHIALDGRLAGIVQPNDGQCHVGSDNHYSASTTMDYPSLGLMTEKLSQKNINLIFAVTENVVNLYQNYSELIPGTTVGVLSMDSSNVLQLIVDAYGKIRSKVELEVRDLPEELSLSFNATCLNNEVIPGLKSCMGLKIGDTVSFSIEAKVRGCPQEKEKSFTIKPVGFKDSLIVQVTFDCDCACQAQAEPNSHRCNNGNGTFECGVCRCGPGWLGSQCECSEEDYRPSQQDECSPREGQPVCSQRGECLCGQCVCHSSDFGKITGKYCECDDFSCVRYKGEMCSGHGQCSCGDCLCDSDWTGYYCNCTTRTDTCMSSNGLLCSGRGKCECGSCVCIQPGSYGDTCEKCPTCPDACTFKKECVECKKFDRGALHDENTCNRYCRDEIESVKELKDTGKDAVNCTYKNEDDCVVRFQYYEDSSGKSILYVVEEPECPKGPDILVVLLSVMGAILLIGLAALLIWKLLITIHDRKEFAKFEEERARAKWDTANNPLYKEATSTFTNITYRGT
T3 sequence (P06756 31-889 limits assumed): as the sequence (P06756 31-889 limits assumed) above
T3 sequence (P06756 891-1048 limits assumed): as the sequence (P06756 891-1048 limits assumed) above
How it was run: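 SW480 cells transfected with human β3, allowed to adhere to fibrinogen coated at 1 µg/ml, used to measure αvβ3-mediated attachment. IC50 values are means ± S.D., n = 3 or higher.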

Integrin alpha-V/beta-8 = Integrin alpha-V/beta-8 (Homo sapiens, UniProt P06756+P26012); test: Inhibition of alphavbeta8 integrin (unknown origin) by solid phase binding assay; assay type: protein-complex assay
Integrin alpha-V/beta-6 = Integrin alpha-V/beta-6 (Homo sapiens, UniProt P06756+P18564); test: Inhibition of alphavbeta6 integrin (unknown origin) by solid phase binding assay; assay type: protein-complex assay
Sequence of Integrin alpha-V/beta-6 (P06756 31-889 limits assumed): as the sequence (P06756 31-889 limits assumed) above
Sequence of Integrin alpha-V/beta-6 (P06756 891-1048 limits assumed): as the sequence (P06756 891-1048 limits assumed) above
Sequence of Integrin alpha-V/beta-6 (P18564 22-788 limits assumed): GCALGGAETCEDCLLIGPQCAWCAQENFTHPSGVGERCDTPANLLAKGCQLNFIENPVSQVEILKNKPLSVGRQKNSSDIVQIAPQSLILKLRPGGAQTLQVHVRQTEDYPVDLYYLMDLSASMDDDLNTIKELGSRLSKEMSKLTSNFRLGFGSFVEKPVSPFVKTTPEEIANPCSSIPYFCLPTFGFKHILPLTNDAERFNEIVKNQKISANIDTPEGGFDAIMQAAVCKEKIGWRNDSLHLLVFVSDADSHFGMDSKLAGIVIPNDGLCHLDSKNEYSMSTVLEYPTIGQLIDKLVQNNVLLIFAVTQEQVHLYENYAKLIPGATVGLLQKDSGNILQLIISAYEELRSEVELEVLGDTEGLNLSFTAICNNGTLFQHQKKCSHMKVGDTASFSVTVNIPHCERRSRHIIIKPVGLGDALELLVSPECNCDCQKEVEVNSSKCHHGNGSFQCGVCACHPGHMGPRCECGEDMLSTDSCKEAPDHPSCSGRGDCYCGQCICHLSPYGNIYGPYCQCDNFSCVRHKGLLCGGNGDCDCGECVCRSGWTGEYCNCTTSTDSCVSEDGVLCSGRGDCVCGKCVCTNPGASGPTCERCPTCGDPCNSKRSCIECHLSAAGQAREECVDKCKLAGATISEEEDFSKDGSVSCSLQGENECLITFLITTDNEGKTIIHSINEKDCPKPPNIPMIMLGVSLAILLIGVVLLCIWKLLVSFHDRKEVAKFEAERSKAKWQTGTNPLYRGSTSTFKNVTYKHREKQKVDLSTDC

Integrin alpha-V/beta-1 [4] = target: T2, Integrin alpha-V/beta-1; test: Inhibition of alphavbeta1 integrin (unknown origin) by solid phase binding assay; assay type: protein-complex assay
Integrin alpha-V/beta-5 = Integrin alpha-V/beta-5 (Homo sapiens, UniProt P06756+P18084); test: Inhibition of alphavbeta5 integrin (unknown origin) by solid phase binding assay; assay type: protein-complex assay
Integrin alpha-4/beta-1 = Integrin alpha-4/beta-1 (Homo sapiens, UniProt P05556+P13612); test: Inhibition of alpha4beta1 integrin (unknown origin) by solid phase binding assay; assay type: protein-complex assay
Integrin alpha-5/beta-1 [5] = target: T1, Integrin alpha-5/beta-1; test: Inhibition of alpha5beta1 integrin (unknown origin) by solid phase binding assay; assay type: protein-complex assay
Integrin alpha-V/beta-3 [6] = target: T3, Integrin alpha-V/beta-3; test: Inhibition of alphavbeta3 integrin (unknown origin) by solid phase binding assay; assay type: protein-complex assay
Homo sapiens = species on record: Homo sapiens; test: Selectivity index, ratio of IC50 for alphavbeta3 integrin (unknown origin) to IC50 for alpha4beta1 integrin (unknown origin) by solid phase binding assay
Mus musculus [7] = species on record: Mus musculus; test: Antagonist activity at alpha5beta1 integrin/alphavbeta1 integrin in mouse tracheal rings assessed as inhibition of methacholine-induced airway hyperresponsiveness at 100 nM pretreated with IL-13 for 12 hrs followed by incubation with compound for 1 hr in presence of methacholine; assay type: tissue-based; conditions: Trachea, filed as antagonist
How it was run: (§1)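 Wild-type mouse tracheal rings incubated 12 h with IL-13 (100 ng/mL), then 1 h with compound or vehicle. Force generated was measured in response to a range of methacholine concentrations. Negative-control rings received no IL-13. n=3 rings per group; statistics by repeated measures of variance.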

Mus musculus [8] = species on record: Mus musculus; test: Antagonist activity at alpha5beta1 integrin/alphavbeta1 integrin in mouse tracheal rings assessed as inhibition of methacholine-induced airway hyperresponsiveness at 100 nM incubated with compound for 1 hr in presence of methacholine; assay type: tissue-based; conditions: Trachea, filed as antagonist; how it was run: as §1
[9] = Apparent permeability of the compound across basolateral to apical side in human Caco-2 cells; assay type: ADME, cell-based
[10] = Apparent permeability of the compound across apical to basolateral side in human Caco-2 cells; assay type: ADME, cell-based

| IC50 (Integrin alpha-5/beta-1 [1]) | IC50 (Integrin alpha-V/beta-1 [2]) | IC50 (Integrin alpha-V/beta-3 [3]) | Structure (SMILES) | IC50 (Integrin alpha-V/beta-8) | IC50 (Integrin alpha-V/beta-6) | IC50 (Integrin alpha-V/beta-1 [4]) | IC50 (Integrin alpha-V/beta-5) | IC50 (Integrin alpha-4/beta-1) | IC50 (Integrin alpha-5/beta-1 [5]) | IC50 (Integrin alpha-V/beta-3 [6]) | other results |
| --- | --- | --- | --- | --- | --- | --- | --- | --- | --- | --- | --- |
| 830 nM | 316 nM | 10000 nM | N=C(N)NCCCCCC(=O)NC[C@H](NC(=O)[C@@H]1CCCN1S(=O)(=O)c1ccccc1)C(=O)O |  |  |  |  |  |  |  |  |
| 50 nM | 158 nM | 6500 nM | N=C(N)Nc1cccc(C(=O)NNC(=O)NC[C@H](NC(=O)[C@@H]2CCCN2S(=O)(=O)c2ccccc2)C(=O)O)c1 |  |  |  |  |  |  |  |  |
| 32 nM |  | 56000 nM | N=C(N)Nc1cc(NC(=O)CCCN)cc(C(=O)NCC(=O)NC[C@H](NC(=O)[C@@H]2CCCN2S(=O)(=O)c2ccccc2)C(=O)O)c1 |  |  |  |  |  |  |  |  |
|  | 32 nM | 1100 nM | N=C(N)Nc1cccc(C(=O)NCC(=O)NC[C@H](NC(=O)[C@@H]2CCCN2S(=O)(=O)c2ccccc2)C(=O)O)c1 |  |  |  |  |  |  |  | inhibition (Mus musculus [7]): Active; inhibition (Mus musculus [8]): Active |
| 110 nM |  | 16800 nM | CCCCCCCC(=O)Nc1cc(NC(=N)N)cc(C(=O)NCC(=O)NC[C@H](NC(=O)[C@@H]2CCCN2S(=O)(=O)c2ccccc2)C(=O)O)c1 |  |  |  |  |  |  |  |  |

Second part, the molecule before the results:

| Structure (SMILES) | IC50 (Integrin alpha-5/beta-1 [1]) | IC50 (Integrin alpha-V/beta-1 [2]) | IC50 (Integrin alpha-V/beta-3 [3]) | IC50 (Integrin alpha-V/beta-8) | IC50 (Integrin alpha-V/beta-6) | IC50 (Integrin alpha-V/beta-1 [4]) | IC50 (Integrin alpha-V/beta-5) | IC50 (Integrin alpha-4/beta-1) | IC50 (Integrin alpha-5/beta-1 [5]) | IC50 (Integrin alpha-V/beta-3 [6]) | other results |
| --- | --- | --- | --- | --- | --- | --- | --- | --- | --- | --- | --- |
| N=C(N)Nc1cc(NC(=O)CCCCNC(=O)C23CC4CC(CC(C4)C2)C3)cc(C(=O)NCC(=O)NC[C@H](NC(=O)[C@@H]2CCCN2S(=O)(=O)c2ccccc2)C(=O)O)c1 |  |  |  | 6830 nM | 1870 nM | < 0.1 nM | 320 nM | 182 nM | 0.7 nM | > 10000 nM | Ratio IC50 (Homo sapiens): > 100 |
| N=C(N)Nc1cc(NC(=O)CNC(=O)C23CC4CC(CC(C4)C2)C3)cc(C(=O)NCC(=O)NC[C@H](NC(=O)[C@@H]2CCCN2S(=O)(=O)c2ccccc2)C(=O)O)c1 |  |  |  | > 10000 nM | > 10000 nM | < 0.1 nM | > 10000 nM | 136 nM | 1.6 nM | > 10000 nM |  |
| N=C(N)Nc1cc(NC(=O)CCNC(=O)C23CC4CC(CC(C4)C2)C3)cc(C(=O)NCC(=O)NC[C@H](NC(=O)[C@@H]2CCCN2S(=O)(=O)c2ccccc2)C(=O)O)c1 |  |  |  | > 10000 nM | > 10000 nM | < 0.1 nM | > 10000 nM | 100 nM | 1.4 nM | > 10000 nM | Ratio IC50 (Homo sapiens): > 100 |
| N=C(N)NCCCCCNC(=O)NC[C@H](NC(=O)[C@@H]1CCCN1S(=O)(=O)c1ccccc1)C(=O)O | 500 nM | 0.8 nM |  |  |  |  |  |  |  |  |  |
| N=C(N)NCCCCNC(=O)NC[C@H](NC(=O)[C@@H]1CCCN1S(=O)(=O)c1ccccc1)C(=O)O | 9700 nM | 4 nM | > 100000 nM |  |  |  |  |  |  |  |  |
| N=C(N)NCCCCCCNC(=O)NC[C@H](NC(=O)[C@@H]1CCCN1S(=O)(=O)c1ccccc1)C(=O)O | 900 nM | 0.9 nM | 15000 nM |  |  |  |  |  |  |  |  |
| N=C(N)Nc1cc(NC(=O)CCCC(=O)NC23CC4CC(CC(C4)C2)C3)cc(C(=O)NCC(=O)NC[C@H](NC(=O)[C@@H]2CCCN2S(=O)(=O)c2ccccc2)C(=O)O)c1 |  |  |  | > 10000 nM | > 10000 nM | 0.3 nM | 980 nM | 161 nM | 1 nM | > 10000 nM | Ratio IC50 (Homo sapiens): > 100 |
| N=C(N)NCCCCC(=O)Nc1ccc(C[C@H](NC(=O)[C@@H]2CCCN2S(=O)(=O)c2ccccc2)C(=O)O)cc1 | > 10000 nM | 0.5 nM | > 10000 nM |  |  |  |  |  |  |  |  |
| N=C(N)Nc1cc(NC(=O)CCCNC(=O)C23CC4CC(CC(C4)C2)C3)cc(C(=O)NCC(=O)NC[C@H](NC(=O)[C@@H]2CCCN2S(=O)(=O)c2ccccc2)C(=O)O)c1 | 2.6 nM | 0.8 nM | 8800 nM | > 10000 nM | 2760 nM | 0.14 nM | 3000 nM | 105 nM | 0.8 nM | > 10000 nM | Papp [9]: 0.27 10^-6 cm/s; Papp [10]: 0.37 10^-6 cm/s; Ratio IC50 (Homo sapiens): > 100 |
